Compound activity: PubChem, Johns Hopkins Ion Channel Center
This is a sample that favours compounds with a hit; in the whole collection about 3.7% have one here.
KCNK3 inh: human KCNK3 channel inhibition, primary screen; O14649; CHO-KCNK3 thallium flux, FluxOR fluorescence; active compounds read low; B-score at 10 µM; 340,000 tested, 0.84% active; AID 602410;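 active = B-score under library mean minus 4 SD, starting fluorescence ratio at most library mean plus 5 SD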;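 also: more negative B-score means stronger inhibition of thallium flux through KCNK3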
KCNQ1 act: potentiators or activators of human KCNQ1 potassium channel; P51787; CHO-K1 KCNQ1, thallium flux FluxOR fluorescence; active compounds read high; B-score at 10 µM; 310,000 tested, 0.35% active;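 active = fluorescence ratio B-score, a plate-corrected score, at least three library SD, with initial intensity B-score within 5 SD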
Target sequence (P51787 whole entry, looked up): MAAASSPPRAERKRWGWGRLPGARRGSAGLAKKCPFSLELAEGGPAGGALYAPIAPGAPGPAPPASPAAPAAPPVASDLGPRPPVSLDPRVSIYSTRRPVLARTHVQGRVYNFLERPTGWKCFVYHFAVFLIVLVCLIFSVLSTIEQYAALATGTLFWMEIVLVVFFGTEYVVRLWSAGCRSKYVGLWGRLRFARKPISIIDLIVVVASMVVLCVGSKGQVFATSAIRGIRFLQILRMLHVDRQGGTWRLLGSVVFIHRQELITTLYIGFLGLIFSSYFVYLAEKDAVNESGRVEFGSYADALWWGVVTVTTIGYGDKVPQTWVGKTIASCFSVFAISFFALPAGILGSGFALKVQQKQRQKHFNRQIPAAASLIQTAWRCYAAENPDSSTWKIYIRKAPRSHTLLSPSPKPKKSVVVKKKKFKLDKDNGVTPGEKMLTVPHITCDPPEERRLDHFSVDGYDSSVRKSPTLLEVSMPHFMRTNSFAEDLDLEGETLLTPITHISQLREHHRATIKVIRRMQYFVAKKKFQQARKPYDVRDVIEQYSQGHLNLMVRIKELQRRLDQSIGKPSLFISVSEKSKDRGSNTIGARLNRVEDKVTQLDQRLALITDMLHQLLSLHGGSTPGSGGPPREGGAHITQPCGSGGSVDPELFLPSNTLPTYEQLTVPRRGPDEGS
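Test system: CHO-K1 cells stably expressing KCNQ1 / Medium: assay buffer / Also added: depolarizing K+/Tl+ stimulus, K2SO4 and Tl2SO4 each 12.5 mM in 5x stock / Incubation: 90 min dye loading and 20 min compound exposure, both at room temperature / Signal: thallium influx via FluxOR fluorescence, kinetic imaging / Evaluation: B score of baseline-normalized fluorescence ratio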
KCNQ1 block: blocks the human KCNQ1 potassium channel. CHO-K1 KCNQ1, FluxOR thallium flux fluorescence; active compounds read high. B-score at 10 µM. P51787. 310,000 tested, 1.3% active. AID 2642;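 active = compounds whose thallium flux B-score, printed positive for inhibition, exceeds three library SD while starting fluorescence stays within three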;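 also: channel opened by potassium depolarization with thallium stimulus after 20 min compound exposure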
hERG protect: compounds protecting human hERG from proarrhythmic drug block; Q12809; CHO-hERG, FluxOR thallium flux, dofetilide IC70 present; 310,000 tested, 0.51% active; activation (rescue from dofetilide block), less the hit threshold, % at 10 µM;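 active = activation above the mean of controls blocked by dofetilide plus 5 SD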;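 also: thallium influx through hERG after potassium depolarization seen as dye fluorescence rise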
Kir21 block: Kir2.1 (mouse) channel inhibition | HEK293-Kir2.1, FluxOR thallium flux fluorescence; active compounds read low | B-score at 10 µM | 310,000 tested, 0.85% active;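 active = fluorescence ratio B-score at or below minus 3 SD of library scores, with starting-brightness B-score within 2 SD, cut at about -4.2 in these data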;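 also: channel flux triggered by added potassium and thallium sulfate stimulus; B-score of peak minus minimum fluorescence over baseline after thallium stimulus; more negative B-score means stronger Kir2.1 block with less thallium influx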
KCNK9 inh: blocks the human KCNK9 two-pore domain potassium channel; B-score at 10 µM; HEK293 KCNK9, FluxOR thallium flux fluorescence; active compounds read low; 310,000 tested, 1.2% active; Q9NPC2;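 active = ratio B-score over 3 SD below the library mean, with starting fluorescence within 5 SD of its mean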;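 also: negative B-score means less thallium flux so channel inhibition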
KCNK9 inh conf: confirmation of human KCNK9 potassium channel inhibitors | HEK293 KCNK9 cells, FluxOR thallium flux fluorescence | inhibition, % at 10 µM | shares compounds with KCNK9 inh | 4,900 tested, 43% active;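 active = thallium signal inhibited by more than 5 SD of the compound-free buffer control wells, on both duplicate plates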;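 also: 0% = assay buffer control wells without compound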
Kir2-1 spec: tests whether KCNK9 modulators also affect mouse Kir2.1. shares compounds with KCNK9 inh. Kir2.1 cells, FluxOR thallium flux fluorescence. inhibition, % at 10 µM. 4,900 tested, 4% active. AID 492993;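 active = thallium signal drop more than 5 SD beyond the mean of the no-compound control wells, seen in both duplicate plates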;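 also: signal is fluorescence rise after thallium addition divided by baseline fluorescence; plate controls were assay buffer only for no effect and full block by chlorpromazine control for full effect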
HEK293 Tl ctr: non-induced cell nonspecific activity of KCNK9 modulators; shares compounds with KCNK9 inh; non-induced KCNK9-HEK293, FluxOR thallium flux; inhibition, % at 10 µM; 4,900 tested, 40% active;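 active = thallium signal drop beyond 5 SD of the untreated control mean, on both duplicate plates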;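 also: plate controls were buffer only IC0 wells for no effect and SID17386958 at its maximal inhibitory level for full effect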
KCNK3 confirm: human KCNK3 channel inhibition, confirmation assay. shares compounds with KCNK3 inh. CHO-KCNK3 thallium flux, FluxOR fluorescence; 0% buffer, 100% carvedilol maximal block. ratio percent of control, % at 10 µM. 2,400 tested, 99% active. AID 651638;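 active = ratio percent of control, averaged over triplicates, above buffer control mean plus 5 SD, cut at about 64% in these data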;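 also: ratio is the fluorescence rise from min to max over baseline after thallium stimulus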
KCNK3 uninduced: KCNK3 inhibitor counter-screen hit in non-induced cells; thallium flux ratio (lower = more inhibition) at 10 µM; non-induced KCNK3 parental cells, FluxOR thallium flux; active compounds read low; AID 651747; shares compounds with KCNK3 inh; 2,400 tested, 40% active;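 active = thallium flux ratio, averaged over three wells, more than 5 SD below the buffer control mean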;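 also: host cells are CHO cells without KCNK3 induction; ratio is peak minus trough fluorescence over baseline then normalized to buffer controls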
The depositor's hits bear a star; i = inactive; . = no result given.

SMILES	KCNK3 inh	KCNQ1 act	KCNQ1 block	hERG protect	Kir21 block	KCNK9 inh	KCNK9 inh conf	Kir2-1 spec	HEK293 Tl ctr	KCNK3 confirm	KCNK3 uninduced
CC1C=CC=CC=CC=CC=CC=CC=CC(OC2OC(C)C(O)C(N)C2O)CC2OC(O)(CC(O)CC(O)C(O)CCC(O)CC(O)CC(=O)OC(C)C(C)C1O)CC(O)C2C(=O)O (stereo not drawn)	i	.	.	.	.	.	.	.	.	.	.
CCCOc1ccc(C(=O)NNC(=S)NC(C)=O)cc1	i	i	i	-19	-0.13	i	.	.	.	.	.
CCOc1ccccc1C(=O)Nc1cccc(-c2nnc(-c3ccccc3)o2)c1	-9.5*	i	i	-14	0.81	-16*	45%*	i	28%*	107*	i
Cc1ccccc1C(=O)Oc1ccc(Cl)cc1C(=S)N1CCOCC1	-9.3*	i	i	-12	-1.7	-12*	56%*	i	32%*	114*	0.16*
CC(C)Cc1ccc(/C=C/C(=O)N2CCCCC2)cc1	-13*	i	i	-9	2.2	-9.8*	74%*	i	39%*	114*	i
CN(C)c1ccc(/C=C2\CCC/C(=C\c3ccccc3)C2=O)cc1	i	i	i	-9	-1.1	i	.	.	.	.	.
COc1ccc(/C=N/NC(=O)c2ccoc2C)cc1COc1c(C)cccc1C	-13*	i	12*	-14	-0.65	-11*	48%*	i	i	113*	0.14*
CCOC(=O)/C(C(=O)Nc1ccccc1Cl)=C1/NC(C)(C)Cc2ccccc21	-9.1*	i	i	-7	-0.03	-10*	38%*	i	40%*	116*	i
COCCN1Cc2cccc(C(=O)Nc3cccc(-c4nc5ccccc5[nH]4)c3)c2C1=O	-10*	i	i	-18	1.2	-13*	58%*	i	i	120*	0.15*
Cc1ccc(NC2CCCN(C(=O)C3CCCCC3)C2)cc1C (stereo not drawn)	i	i	i	-5	-3.1	i	i	i	i	.	.
COc1cccc(C(=O)Nc2nc(-c3ccc4c(c3)OCO4)cs2)c1	-10*	i	i	-16	2.5	-9*	26%*	i	26%*	121*	0.14*
COc1ccc(O)c(/C=N/Nc2nc(C)cc(-c3ccccc3)n2)c1	-10*	i	i	-13	0.4	-15*	51%*	i	23%*	120*	0.14*
COc1ccc(CCC(=O)N2CCCC(Nc3ccc(OC)cc3)C2)cc1 (stereo not drawn)	i	i	i	-4	-3.1	i	i	i	i	.	.
CC(=O)N(CCC(c1ccccc1)c1ccco1)Cc1cccs1 (stereo not drawn)	-10*	i	i	-15	-8.8*	-12*	56%*	i	30%*	94*	i
CC(C)Oc1ccc(CCC(=O)N/N=C/c2ccc3c(c2)OCO3)cc1	i	i	i	-6	1.5	i	.	.	.	.	.
Cn1c(=O)c2c(SCC(=O)Nc3ccc4c(c3)OCCO4)nc(CC(C)(C)C)nc2n(C)c1=O	i	i	i	-8	1.4	i	i	i	i	.	.
CCCCNC(=O)[C@H]1C[C@H]1[C@@H](O)[C@H](CO)NC(=O)[C@H](Cc1ccccc1)NC(=O)OC(C)(C)C	i	i	i	-4	-0.15	i	i	i	i	.	.
